Measured values: publication PMC2225614 (The Journal of General Physiology, 2001)

Key:
rod CNG channels = conditions: ref Molokanova et al. 1999a; cited from earlier work
[1] = target: T1, α-subunit of the bovine retinal rod CNG channel (RETα) (Bos taurus, UniProt Q00194); assay type: biochemical; conditions: 10 μM Ni^2+; subsaturating cGMP (25 μM); steady state
T1 sequence (Q00194 1-690): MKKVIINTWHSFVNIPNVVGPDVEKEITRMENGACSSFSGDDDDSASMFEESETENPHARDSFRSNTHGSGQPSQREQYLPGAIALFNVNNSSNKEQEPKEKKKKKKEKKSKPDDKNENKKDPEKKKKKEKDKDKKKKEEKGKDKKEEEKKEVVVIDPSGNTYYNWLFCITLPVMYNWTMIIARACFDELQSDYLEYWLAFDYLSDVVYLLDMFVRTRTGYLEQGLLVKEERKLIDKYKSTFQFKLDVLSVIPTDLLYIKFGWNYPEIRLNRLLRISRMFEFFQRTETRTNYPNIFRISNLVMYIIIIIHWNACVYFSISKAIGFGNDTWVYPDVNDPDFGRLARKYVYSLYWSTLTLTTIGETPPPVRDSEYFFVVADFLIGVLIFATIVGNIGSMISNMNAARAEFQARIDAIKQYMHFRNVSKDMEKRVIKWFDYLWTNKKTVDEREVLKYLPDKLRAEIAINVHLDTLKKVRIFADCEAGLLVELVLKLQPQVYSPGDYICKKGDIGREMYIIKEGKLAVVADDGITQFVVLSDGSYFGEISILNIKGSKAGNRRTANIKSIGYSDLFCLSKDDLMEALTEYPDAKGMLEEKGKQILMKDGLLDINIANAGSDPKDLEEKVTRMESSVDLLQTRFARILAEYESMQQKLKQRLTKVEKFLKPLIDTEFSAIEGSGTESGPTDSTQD
Outline: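 RETα was expressed in oocytes from 50 nl of 50 ng/μl RNA. Inside-out patches were held at −75 mV in symmetrical NaCl/EGTA/EDTA/HEPES, pH 7.5, with solution exchange within 50 ms. Current was normalized to Imax: residual current after 1 min preexposure then 2 mM cGMP, or steady-state current with compound added during 2 mM cGMP. Ki and Hill coefficient came from a modified Hill fit; τa from single-exponential fits; mean ± SEM.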

SMILES: O=CN/C=C/c1cc(O)ccc1O [erbstatin]
- effect on genistein's action on CNG channels (rod CNG channels): noncompetitively prevents genistein's effect on the channels

SMILES: [Ni+2] [Ni^2+]
- effect of Ni^2+ on genistein inhibition [1]: only reduces genistein inhibition

SMILES: Nc1ncnc2c1ncn2[C@@H]1O[C@H](COP(=O)(O)OP(=O)(O)NP(=O)(O)O)[C@@H](O)[C@H]1O [AMP-PNP]
- effect on genistein's action on CNG channels (rod CNG channels): competitive inhibitor of genistein's action on CNG channels
